In brackets after ≈: the same amount, converted by molar mass. Activity calls are given as the source filed them. No cut-off for these calls is given here.
Experiments:
[1] = target: Nuclear receptor subfamily 4immunitygroup A member 1 (Homo sapiens, UniProt P22736, Y453A); assay: Binding affinity to Nur77 Y453A mutant expressed in human BGC823 cells; type: cell-based, BGC-823
[2] = system: Mycobacterium tuberculosis; assay: Antimicrobial activity against Mycobacterium tuberculosis; type: functional, organism-based
Saccharomyces cerevisiae = assay: Antimicrobial activity against Saccharomyces cerevisiae; type: functional, organism-based
[3] = target: T1, Nuclear receptor subfamily 4immunitygroup A member 1 (Homo sapiens, UniProt P22736); assay: Binding affinity to nuclear orphan receptor Nur77 assessed as conformational change in receptor by CD spectroscopic
Staphylococcus aureus = assay: Antimicrobial activity against Staphylococcus aureus; type: functional, organism-based
BGC-823 = assay: Induction of mitochondria translocation of Nur77 from nucleus in human BGC823 cells transfected with GFP-Nur77 pretreated with 1 ng/ml leptomycin B at 5 ug/ml after 12 hrs using […] by confocal microscope; type: functional, cell-based
[4] = target: T1, Nuclear receptor subfamily 4immunitygroup A member 1; assay: Binding affinity to GST-tagged nuclear orphan receptor Nur77 at 25 degC by fluorescence quenching analysis
How it was run: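 GST-Nur77 intrinsic fluorescence (emission maximum 336 nm) monitored while increasing Csn-B amounts were added; inner-filter contribution estimated with GST alone and subtracted to give corrected quenching curves.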

T1 sequence (P22736 whole entry): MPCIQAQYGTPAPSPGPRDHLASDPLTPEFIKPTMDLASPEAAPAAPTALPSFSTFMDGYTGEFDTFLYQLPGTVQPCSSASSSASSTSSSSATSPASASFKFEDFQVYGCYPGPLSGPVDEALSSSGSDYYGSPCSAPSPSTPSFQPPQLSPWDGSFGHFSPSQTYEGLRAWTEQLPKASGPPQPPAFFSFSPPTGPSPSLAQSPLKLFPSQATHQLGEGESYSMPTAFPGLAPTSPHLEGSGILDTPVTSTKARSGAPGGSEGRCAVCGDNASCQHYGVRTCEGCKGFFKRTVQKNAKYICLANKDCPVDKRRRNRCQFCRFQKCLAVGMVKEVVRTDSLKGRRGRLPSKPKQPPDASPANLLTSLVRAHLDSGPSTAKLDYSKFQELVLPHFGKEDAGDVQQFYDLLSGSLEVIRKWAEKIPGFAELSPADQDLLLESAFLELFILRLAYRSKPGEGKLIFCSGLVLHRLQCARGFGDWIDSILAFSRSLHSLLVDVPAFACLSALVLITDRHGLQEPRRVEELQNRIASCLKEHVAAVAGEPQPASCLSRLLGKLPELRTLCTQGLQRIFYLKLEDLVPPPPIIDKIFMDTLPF
Sequence of Nuclear receptor subfamily 4immunitygroup A member 1 (Homo sapiens, UniProt P22736, Y453A) (P22736 whole entry Y453A): as the sequence (P22736 whole entry) above, with Y453A counted along it

| SMILES | Kd [1] | IC50 [2] | IC50 (Saccharomyces cerevisiae) | Activity [3] | IC50 (Staphylococcus aureus) | Activity (BGC-823) | Activity [4] |
| --- | --- | --- | --- | --- | --- | --- | --- |
| CC1=C(/C=C/C(C)=C\C=C\C(C)=C\C(=O)O)C(C)(C)CCC1 [ALITRETINOIN] | 810 nM |  |  |  |  |  |  |
| CCCCCCCC1OC(=O)Cc2cc(O)cc(O)c21 (configuration not stated) [CYTOSPORONE C] |  | 62.5 µg/mL (≈ 225 µM) | 12.5 µg/mL (≈ 44.9 µM) | inactive | 50 µg/mL (≈ 180 µM) | inactive | inactive |

From ChEMBL document CHEMBL1221214, “Cytosporone B is an agonist for nuclear orphan receptor Nur77” (Nat Chem Biol, 2008)
